HSF-1 act: HSF-1 activators, primary screen, NIH3T3-HGL cells, MG132 stress, luminescence, single point; NIH3T3-HGL HSF-1 luciferase reporter, 8 h; 100% = twice DMSO control signal; activation, % at 9 µM; actives 1.7% (n = 300,000);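 active = mean replicate activation of at least 50% with a set share of replicates each reaching 50%; inconclusive = only one of those two conditions met; inactive = mean below 50% and too few replicates reaching it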;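 also: 0% = median of the neutral control wells and 100% = twice that signal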
CaV13 FRET inh: Disruptors of the CACNA1D IQ motif to Ca2+-dependent inactivation inhibitor domain association, primary screening, Förster resonance energy transfer in intact living …. inhibition, % at 12.3 µM. HEK cells, CFP/YFP FRET ICDI-IQ, plate reader, 10 min; percent FRET-ratio fall versus neutral wells. actives 0.098% (n = 340,000);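 active = mean replicate inhibition of at least 30% and at least 1% of replicates passing that level; inconclusive = only one of the two criteria is met; inactive = neither criterion is met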;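 also: 0% = median of the neutral control wells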
PfHsp90 set2: growth inhibition of PfHsp90-expressing yeast, primary screen, antimalarial PfHsp90 inhibitor project, S. cerevisiae, BacTiter-Glo luminescence, single point, set 2; BacTiter-Glo ATP, 48 h; yeast lacking PDR1 and PDR3 efflux regulators; inhibition, % at 9.4 µM; actives 0.32% (n = 310,000);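 active = every replicate shows inhibition above about 80%, whatever the replicate mean, limit read from the data; inconclusive = mean inhibition reaches the set limit but some replicate falls short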;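 also: 0% = DMSO neutral controls and 100% = 20 µM radicicol positive controls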
T cruzi repl: inhibitors of intracellular T. cruzi growth, primary screen, luminescence, NIH3T3 host cells | T. cruzi beta-gal in NIH3T3, 90 h | inhibition, % (test concentration not listed) | actives 1.4% (n = 300,000);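 active = mean inhibition across valid replicates above about 55%, limit read from the data; inconclusive = mean below that limit but half or more replicates reach it; inactive = mean below it, under half of replicates reach it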;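 also: signal also drops with host cell toxicity which is not excluded here; 0% = plate median of DMSO wells and 100% = zero luminescence signal; higher percent means less beta-gal luminescence so fewer parasites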
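Test system: β-gal T. cruzi (Tulahuen C4) inside NIH/3T3 cells / Quantity: 5,000 cells/well / Measured by: luminescence from GalScreen with 0.05% NP40, read after 60 min / Medium: DMEM plus 2% FBS / Measure: parasite load inhibition, % / Reagent: Tulahuen C4 trypomastigotes, 5000/well / Schedule: co-culture of at least 90 h after 3 h attachment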
N-glyco inh: increase of ERlucT glycosylation luciferase signal, primary screen, N-linked glycosylation inhibitor project, D54 ERlucT cells, luminescence, set 2 | D54 ERlucT glycosylation luciferase reporter, 24 h; percent of 100 nM tunicamycin response | reporter increase, % at 12.5 µM | actives 0.23% (n = 360,000) | AID 588692, 2011;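 active = mean luciferase reporter signal, scaled so untreated is 0 and the glycosylation-blocking control 100, at or above a set limit in every replicate; inconclusive = mean reaches the limit but not every replicate does; inactive = mean below the limit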;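 also: luciferase carries N-glycosylation sites so blocking glycosylation raises the light; 0% = median of neutral control wells and 100% = median of 100 nM tunicamycin wells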
PvdQ acylase: P. aeruginosa PvdQ acylase inhibitors, primary screen, biochemical, fluorescence, plate reader and imaging, single point. purified PvdQ acylase. actives 0.063% (n = 340,000). inhibition, % at 10 µM. PvdQ acylase [Pseudomonas aeruginosa LESB58]. AID 488965, 2010; in the data active = inhibition above about 30%, passing the limit was not always enough; inconclusive = no clear call, values can overlap the other calls;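 also: 0% = vehicle neutral wells and 100% = reference inhibitor wells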
* = called active by the depositor. Compounds with a hit are over-represented: about 3% of the library has one in this group of screens.

Screening CC(=O)Nc1ccc(-c2ccnc3c2CC(C(=O)NCc2cccc(Cl)c2)O3)cc1 (centres undefined) returned CaV13 FRET inh -5.6 and N-glyco inh 17.9.
Screening COc1cccc2c(=O)c3ccoc3n(C)c12 returned HSF-1 act 4.7, PfHsp90 set2 -1.0, T cruzi repl -3.6, N-glyco inh 0.2 and PvdQ acylase 4.9.
`C[C@H](O)[C@@H]1C(=O)N2CCc3c([nH]c4cccc(-c5ccccc5)c34)[C@@H]2C[C@@H]1N(C)C(=O)NC1CCCCC1` gave CaV13 FRET inh -5.2.
Screening O=C(N/N=C/c1ccco1)c1cc(-c2ccccc2)nc2ccccc12 returned HSF-1 act 1.5, CaV13 FRET inh -5.2, PfHsp90 set2 1.2, T cruzi repl -13.0, N-glyco inh 2.5 and PvdQ acylase 6.3.
`CCc1nc2c(OCC(N)=O)cccn2c1N(C)C(=O)c1cccs1` gave CaV13 FRET inh -8.1 and N-glyco inh 4.3.
COC(=O)c1cc(NC(=O)c2cc(-c3ccc(Cl)cc3)oc2C(F)(F)F)ccc1N1CCOCC1 was read as HSF-1 act 15.2, CaV13 FRET inh -5.3, PfHsp90 set2 0.8, T cruzi repl 62.8*, N-glyco inh 2.9 and PvdQ acylase -17.4.
For Cc1ccc(OCC(=O)N/N=C\c2ccc(C)o2)c([N+](=O)[O-])c1 the results were HSF-1 act 12.2, CaV13 FRET inh 2.6, PfHsp90 set2 0.2, T cruzi repl 0.0, N-glyco inh 1.0 and PvdQ acylase -13.1.
`COc1ccccc1NC(=O)CSc1nnc(COc2ccc(Cl)cc2)n1Cc1ccco1` gave HSF-1 act 93.6*, CaV13 FRET inh -4.5, PfHsp90 set2 -34.3, T cruzi repl 16.0, N-glyco inh -5.0 and PvdQ acylase 7.3.
For C=C(C)CN(CC)c1nc(N)c2c(N)nc3c(c2c1C#N)CC(=O)N3C12CC3CC(CC(C3)C1)C2 the results were HSF-1 act 54.7*, CaV13 FRET inh -5.6, PfHsp90 set2 -25.0, T cruzi repl 56.9* and PvdQ acylase -5.9.
CCCN(CCC)CC(O)Cn1c2ccccc2c2ccccc21 (centres undefined) was read as HSF-1 act 5.0, CaV13 FRET inh -19.7, PfHsp90 set2 -6.2, T cruzi repl 19.8, N-glyco inh -4.3 and PvdQ acylase -11.0.
`CC1(C)OC(=O)C2=C(CC(CCc3ccccc3)OC2CCc2ccccc2)O1` (centres undefined) gave CaV13 FRET inh -10.3.
For CCOC(=O)C1CCCN(C(=O)c2ccc(Cl)c(S(=O)(=O)N3CCCCC3)c2)C1 (centres undefined) the results were HSF-1 act 79.1*, CaV13 FRET inh -4.6, PfHsp90 set2 17.7, T cruzi repl 17.0, N-glyco inh -0.3 and PvdQ acylase 2.1.
Screening CCOc1c(Cl)cc(CNc2ccc(N3CCCC3)cc2)cc1OC returned HSF-1 act -18.4, CaV13 FRET inh 0.6, PfHsp90 set2 -1.5, T cruzi repl 63.4*, N-glyco inh 16.3 and PvdQ acylase -17.3.
`CCCCOc1ccc(-c2cn3ccccc3n2)cc1[N+](=O)[O-]` gave HSF-1 act 63.5*, CaV13 FRET inh -5.1, PfHsp90 set2 -1.4, T cruzi repl 10.6, N-glyco inh -12.2 and PvdQ acylase -17.4.
COc1ccc(S(=O)(=O)N2CCN(C(=O)c3ccc([N+](=O)[O-])o3)CC2)cc1 was read as HSF-1 act 3.3, CaV13 FRET inh -7.0, PfHsp90 set2 -3.1, T cruzi repl 56.1*, N-glyco inh 6.2 and PvdQ acylase -4.3.
Screening COc1cccc(-c2cnc(C(O)c3c(C)cc(C)cc3C)[nH]2)c1 (centres undefined) returned CaV13 FRET inh -4.1 and N-glyco inh -0.2.
CCOc1ccccc1N(C)C(=O)c1cc2c(=O)n(CC)c3ccccc3c2s1 was read as HSF-1 act 36.7, CaV13 FRET inh -4.4, PfHsp90 set2 15.6, T cruzi repl 61.6*, N-glyco inh -0.3 and PvdQ acylase 14.6.
For COc1ccc(-c2nc(CN3CCCCC3c3cccnc3)c(C)o2)c(F)c1 (centres undefined) the results were HSF-1 act 11.7, CaV13 FRET inh 0.5, PfHsp90 set2 -9.1, T cruzi repl 64.4*, N-glyco inh -0.2 and PvdQ acylase 7.4.
Fc1ccc2[nH]c3c(N4CCc5ccccc5C4)ncnc3c2c1 was read as HSF-1 act 29.8, CaV13 FRET inh -2.2, T cruzi repl 19.0 and N-glyco inh 3.6.
Screening CCCn1c(O)c(N=NC(=O)c2ccco2)c2ccccc21 returned HSF-1 act -64.6, CaV13 FRET inh -3.8, PfHsp90 set2 34.5, T cruzi repl 11.4, N-glyco inh 6.9 and PvdQ acylase -6.9.
Cc1ccc(N=C2C(=O)Nc3ccccc32)cc1C was read as HSF-1 act 51.3*, CaV13 FRET inh -19.7, PfHsp90 set2 12.0, T cruzi repl -6.1, N-glyco inh 2.7 and PvdQ acylase 6.2.
Cc1ccc(/C=C/C(=O)c2ccccc2)cc1 was read as HSF-1 act 1.2, CaV13 FRET inh -6.0, T cruzi repl -4.0, N-glyco inh 13.6 and PvdQ acylase -5.3.
Screening CCOC(=O)C1=CN(Cc2ccc(OC)cc2)C=C(C(=O)OCC)C1c1cccs1 returned HSF-1 act 51.1*, CaV13 FRET inh -5.5, PfHsp90 set2 0.3, T cruzi repl 37.8, N-glyco inh -2.3 and PvdQ acylase -0.3.
Screening O=C1/C(=C/c2cccs2)CCC/C1=C\c1cccs1 returned HSF-1 act 41.4, PfHsp90 set2 -3.1, T cruzi repl 9.2, N-glyco inh -8.3 and PvdQ acylase -6.2.
Screening CCc1ccc(S(=O)(=O)N(C(=O)c2ccncc2)c2ccc(OC(=O)c3ccncc3)cc2)cc1 returned HSF-1 act 5.6, CaV13 FRET inh -4.2, PfHsp90 set2 100.9*, T cruzi repl -28.9, N-glyco inh -1.8 and PvdQ acylase -13.9.
Screening Cc1[nH]n(-c2ccccc2)c(=O)c1N=Nc1cccc(Cl)c1 returned HSF-1 act 10.4, CaV13 FRET inh -1.5, PfHsp90 set2 14.9, T cruzi repl -3.7, N-glyco inh 2.1 and PvdQ acylase -14.6.
FC(F)(F)c1ccc(N2CCN(c3ncnc4c3nnn4Cc3ccccc3Cl)CC2)cc1 was read as HSF-1 act -0.3, PfHsp90 set2 25.7, T cruzi repl 50.6, N-glyco inh 3.4 and PvdQ acylase -17.3.

Compound activity as filed in PubChem.
